Consider 25 compounds from ChEMBL document CHEMBL2380237, “Substituted imidazopyridazines are potent and selective inhibitors of Plasmodium falciparum calcium-dependent protein kinase 1 (PfCDPK1)” (Bioorg Med Chem Lett, 2013).

Structures are written as SMILES. Calls of active or inactive are those of the source. The rule behind the calls is not given here.

For one data set, the system named is Plasmodium berghei. Briefly: Inhibition of Plasmodium berghei recombinant CDPK1 by fluorescence assay in presence of rhodamine-labeled ParM. A digest of the protocol: (§1)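 Recombinant CDPK1 (P. berghei or P. vivax) ATPase activity followed with an ADP-sensitive biosensor, rhodamine-labeled ParM; reaction progress tracked as rising fluorescence from ADP accumulation on a plate reader.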

The nature of data set [1]: Metabolic stability in mouse liver microsomes after 30 mins. The note with it: read-out: Stability. The data set is classed as ADME, Microsome.
The next data set has as its system Plasmodium vivax. Briefly: Inhibition of Plasmodium vivax recombinant CDPK1 by fluorescence assay in presence of rhodamine-labeled ParM. A digest of the protocol:
as §1

The target in data set [2] is Receptor tyrosine-protein kinase erbB-4 (Homo sapiens) (UniProt Q15303). Briefly: Inhibition of human HER4 at 1 uM.
Data set [3] addresses Phosphorylase kinase (Homo sapiens) (UniProt P15735+P46020+P46019+Q93100+Q16816). Kind of data set: Inhibition of human PHK at 1 uM. The data set is classed as protein-complex assay.
Data set [4] has as its target Ribosomal protein S6 kinase alpha-1 (Homo sapiens) (UniProt Q15418). Briefly: Inhibition of human RSK1 at 1 uM.
Data set [5] is described as follows: Metabolic stability in human liver microsomes after 30 mins. Particulars: read-out: Stability. The data set is classed as ADME, Microsome.
Data set [6] concerns the target Calcium/calmodulin-dependent protein kinase type 1 (Homo sapiens) (UniProt Q14012). Kind of data set: Inhibition of human CAMK1 at 1 uM.
Data set [7] concerns the target T1, NUAK family SNF1-like kinase 1 (Homo sapiens) (UniProt O60285).
T1 sequence (whole entry): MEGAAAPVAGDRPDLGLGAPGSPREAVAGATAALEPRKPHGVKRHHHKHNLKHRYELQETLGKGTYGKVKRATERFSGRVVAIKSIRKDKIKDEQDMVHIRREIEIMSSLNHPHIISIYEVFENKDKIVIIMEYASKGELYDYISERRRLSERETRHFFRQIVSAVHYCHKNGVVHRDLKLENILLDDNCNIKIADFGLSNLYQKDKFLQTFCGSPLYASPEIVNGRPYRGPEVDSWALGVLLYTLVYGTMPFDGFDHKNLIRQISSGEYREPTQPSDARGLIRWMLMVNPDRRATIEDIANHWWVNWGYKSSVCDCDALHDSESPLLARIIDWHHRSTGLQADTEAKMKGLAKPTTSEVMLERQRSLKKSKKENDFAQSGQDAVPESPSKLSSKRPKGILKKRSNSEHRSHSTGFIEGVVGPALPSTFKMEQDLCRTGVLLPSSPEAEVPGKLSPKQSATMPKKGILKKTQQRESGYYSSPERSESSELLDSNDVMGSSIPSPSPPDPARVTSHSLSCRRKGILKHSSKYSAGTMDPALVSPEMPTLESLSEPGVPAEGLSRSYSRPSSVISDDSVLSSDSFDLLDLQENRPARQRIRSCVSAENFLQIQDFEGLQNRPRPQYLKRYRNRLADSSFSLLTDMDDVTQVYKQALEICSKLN
Kind of data set: Inhibition of human NUAK1 at 1 uM.

The target of data set [8] is Aurora kinase B (Homo sapiens) (UniProt Q96GD4). Kind of data set: Inhibition of human Aurora B at 1 uM.
Aurora kinase B (Homo sapiens), sequence (Q96GD4 whole entry): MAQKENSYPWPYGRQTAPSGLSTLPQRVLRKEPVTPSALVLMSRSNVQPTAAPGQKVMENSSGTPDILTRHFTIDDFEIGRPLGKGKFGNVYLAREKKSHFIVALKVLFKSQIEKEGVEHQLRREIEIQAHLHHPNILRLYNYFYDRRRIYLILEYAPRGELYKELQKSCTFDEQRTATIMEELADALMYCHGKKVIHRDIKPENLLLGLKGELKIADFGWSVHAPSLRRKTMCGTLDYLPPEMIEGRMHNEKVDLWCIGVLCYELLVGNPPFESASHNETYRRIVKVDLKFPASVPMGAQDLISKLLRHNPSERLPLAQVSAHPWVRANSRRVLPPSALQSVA
Data set [9] concerns the target Serine/threonine-protein kinase Chk2 (Homo sapiens) (UniProt O96017). Briefly: Inhibition of human CHK2 at 1 uM.
Data set [10] deals with Tyrosine-protein kinase Lck (Homo sapiens) (UniProt P06239). Kind of data set: Inhibition of human LCK at 1 uM.
Data set [11] deals with Tyrosine-protein kinase Yes (Homo sapiens) (UniProt P07947). Kind of data set: Inhibition of human YES1 at 1 uM.
Tyrosine-protein kinase Yes (Homo sapiens), sequence (P07947 2-543 limits assumed): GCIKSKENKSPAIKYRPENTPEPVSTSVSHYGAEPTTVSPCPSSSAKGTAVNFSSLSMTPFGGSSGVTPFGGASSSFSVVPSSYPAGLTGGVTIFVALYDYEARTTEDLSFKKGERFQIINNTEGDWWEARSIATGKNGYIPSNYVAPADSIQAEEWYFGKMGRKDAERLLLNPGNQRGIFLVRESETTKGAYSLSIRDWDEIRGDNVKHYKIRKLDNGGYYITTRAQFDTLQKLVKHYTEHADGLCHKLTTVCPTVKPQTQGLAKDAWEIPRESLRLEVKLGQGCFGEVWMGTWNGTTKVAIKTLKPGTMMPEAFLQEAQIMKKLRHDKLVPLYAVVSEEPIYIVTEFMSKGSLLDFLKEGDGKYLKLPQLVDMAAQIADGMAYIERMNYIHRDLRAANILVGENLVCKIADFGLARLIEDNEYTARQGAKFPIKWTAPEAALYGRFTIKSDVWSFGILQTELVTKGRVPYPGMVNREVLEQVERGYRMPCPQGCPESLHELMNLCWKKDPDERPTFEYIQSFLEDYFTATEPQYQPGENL
The species named for a further data set is Homo sapiens. Briefly: Inhibition of human VEGFR at 1 uM.
Data set [12] in a line: Intrinsic clearance in mouse. The data set is classed as ADME, organism-based. The note with it: in vivo.
In data set [13] the target is Dual specificity mitogen-activated protein kinase kinase 1 (Homo sapiens) (UniProt Q02750). Briefly: Inhibition of human MKK1 at 1 uM.
Dual specificity mitogen-activated protein kinase kinase 1 (Homo sapiens), sequence (Q02750 whole entry): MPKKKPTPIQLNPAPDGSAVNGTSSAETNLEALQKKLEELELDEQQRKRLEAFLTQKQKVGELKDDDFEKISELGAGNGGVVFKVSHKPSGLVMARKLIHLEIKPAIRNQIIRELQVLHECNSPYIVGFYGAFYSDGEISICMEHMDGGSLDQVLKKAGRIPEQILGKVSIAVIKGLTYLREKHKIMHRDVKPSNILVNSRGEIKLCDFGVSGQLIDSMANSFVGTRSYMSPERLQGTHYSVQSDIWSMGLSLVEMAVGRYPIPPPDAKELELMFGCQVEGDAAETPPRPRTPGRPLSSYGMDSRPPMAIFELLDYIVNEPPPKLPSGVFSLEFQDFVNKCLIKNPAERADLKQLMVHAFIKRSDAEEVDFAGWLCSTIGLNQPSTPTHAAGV
The target of data set [14] is T2, Serine/threonine-protein kinase D1 (Homo sapiens) (UniProt Q15139).
T2 sequence (whole entry): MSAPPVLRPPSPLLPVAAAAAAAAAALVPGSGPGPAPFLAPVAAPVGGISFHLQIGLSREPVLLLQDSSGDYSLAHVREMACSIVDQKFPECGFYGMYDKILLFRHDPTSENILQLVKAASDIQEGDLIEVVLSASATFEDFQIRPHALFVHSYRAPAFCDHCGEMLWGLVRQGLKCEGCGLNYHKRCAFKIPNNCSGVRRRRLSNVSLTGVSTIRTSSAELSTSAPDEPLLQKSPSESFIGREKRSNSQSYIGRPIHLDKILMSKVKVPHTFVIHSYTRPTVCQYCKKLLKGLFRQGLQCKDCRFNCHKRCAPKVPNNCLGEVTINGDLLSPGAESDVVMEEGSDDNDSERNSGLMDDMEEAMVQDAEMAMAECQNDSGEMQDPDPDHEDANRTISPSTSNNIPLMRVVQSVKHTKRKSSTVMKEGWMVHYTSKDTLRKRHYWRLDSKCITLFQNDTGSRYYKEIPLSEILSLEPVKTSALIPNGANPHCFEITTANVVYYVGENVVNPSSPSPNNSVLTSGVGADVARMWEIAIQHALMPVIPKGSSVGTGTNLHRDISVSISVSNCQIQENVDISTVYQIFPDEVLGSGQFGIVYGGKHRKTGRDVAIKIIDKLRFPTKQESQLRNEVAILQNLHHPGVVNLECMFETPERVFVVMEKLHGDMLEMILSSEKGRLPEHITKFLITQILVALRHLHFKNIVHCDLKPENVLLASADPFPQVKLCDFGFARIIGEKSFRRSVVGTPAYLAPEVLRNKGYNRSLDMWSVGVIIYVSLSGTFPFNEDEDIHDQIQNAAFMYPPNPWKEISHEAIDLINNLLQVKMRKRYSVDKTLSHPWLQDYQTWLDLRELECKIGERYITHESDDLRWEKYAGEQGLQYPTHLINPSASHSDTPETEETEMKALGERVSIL
Briefly: Inhibition of human PKD1 at 1 uM.

For data set [15], the target named is Proto-oncogene tyrosine-protein kinase Src (Homo sapiens) (UniProt P12931). Kind of data set: Inhibition of human SRC at 1 uM.
Proto-oncogene tyrosine-protein kinase Src (Homo sapiens), sequence (P12931 2-536 limits assumed): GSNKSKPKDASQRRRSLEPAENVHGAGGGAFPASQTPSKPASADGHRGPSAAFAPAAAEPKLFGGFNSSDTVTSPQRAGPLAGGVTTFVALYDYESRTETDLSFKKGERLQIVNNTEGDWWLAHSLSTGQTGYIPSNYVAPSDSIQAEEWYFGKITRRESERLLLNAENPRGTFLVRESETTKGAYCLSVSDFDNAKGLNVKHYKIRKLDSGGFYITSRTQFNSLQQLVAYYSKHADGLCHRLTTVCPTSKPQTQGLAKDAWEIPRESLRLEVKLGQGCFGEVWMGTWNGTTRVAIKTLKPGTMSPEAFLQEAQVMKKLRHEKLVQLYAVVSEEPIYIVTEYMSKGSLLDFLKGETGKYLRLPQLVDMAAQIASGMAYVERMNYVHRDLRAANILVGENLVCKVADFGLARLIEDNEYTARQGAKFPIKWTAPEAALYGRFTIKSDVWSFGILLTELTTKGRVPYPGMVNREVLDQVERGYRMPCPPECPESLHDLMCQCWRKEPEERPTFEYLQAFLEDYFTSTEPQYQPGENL
The target in data set [16] is Mitogen-activated protein kinase kinase kinase 9 (Homo sapiens) (UniProt P80192). Kind of data set: Inhibition of human MLK1 at 1 uM.
Mitogen-activated protein kinase kinase kinase 9 (Homo sapiens), sequence (P80192 whole entry, looked up): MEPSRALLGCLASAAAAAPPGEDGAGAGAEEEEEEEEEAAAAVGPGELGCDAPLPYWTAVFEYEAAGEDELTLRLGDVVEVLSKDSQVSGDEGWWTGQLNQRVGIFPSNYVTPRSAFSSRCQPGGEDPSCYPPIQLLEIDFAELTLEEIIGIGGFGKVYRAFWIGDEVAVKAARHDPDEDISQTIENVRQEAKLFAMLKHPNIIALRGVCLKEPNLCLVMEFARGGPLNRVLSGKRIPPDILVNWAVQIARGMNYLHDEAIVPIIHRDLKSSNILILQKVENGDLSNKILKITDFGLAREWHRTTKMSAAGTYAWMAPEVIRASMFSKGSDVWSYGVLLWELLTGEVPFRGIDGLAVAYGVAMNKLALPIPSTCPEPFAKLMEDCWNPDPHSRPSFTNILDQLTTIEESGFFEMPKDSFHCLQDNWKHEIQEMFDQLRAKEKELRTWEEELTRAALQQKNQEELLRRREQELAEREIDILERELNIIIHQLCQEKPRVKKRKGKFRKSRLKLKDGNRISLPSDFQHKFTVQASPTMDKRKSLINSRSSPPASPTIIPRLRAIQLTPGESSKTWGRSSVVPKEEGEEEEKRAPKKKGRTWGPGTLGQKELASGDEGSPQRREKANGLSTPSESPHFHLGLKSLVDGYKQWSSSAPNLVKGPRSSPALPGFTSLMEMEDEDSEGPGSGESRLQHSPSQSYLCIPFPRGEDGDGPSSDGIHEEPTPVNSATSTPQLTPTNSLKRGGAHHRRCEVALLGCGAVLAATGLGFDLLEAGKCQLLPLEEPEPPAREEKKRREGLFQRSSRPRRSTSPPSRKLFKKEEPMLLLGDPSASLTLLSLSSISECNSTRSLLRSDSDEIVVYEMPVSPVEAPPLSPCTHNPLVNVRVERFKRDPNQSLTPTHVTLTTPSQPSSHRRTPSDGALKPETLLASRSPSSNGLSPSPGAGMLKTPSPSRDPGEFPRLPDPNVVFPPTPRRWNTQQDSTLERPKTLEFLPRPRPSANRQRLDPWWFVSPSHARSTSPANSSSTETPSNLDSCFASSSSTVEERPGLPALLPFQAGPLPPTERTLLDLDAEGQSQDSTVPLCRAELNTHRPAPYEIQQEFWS
The target of data set [17] is T3, Mitogen-activated protein kinase kinase kinase kinase 2 (Homo sapiens) (UniProt Q12851).
T3 sequence (whole entry): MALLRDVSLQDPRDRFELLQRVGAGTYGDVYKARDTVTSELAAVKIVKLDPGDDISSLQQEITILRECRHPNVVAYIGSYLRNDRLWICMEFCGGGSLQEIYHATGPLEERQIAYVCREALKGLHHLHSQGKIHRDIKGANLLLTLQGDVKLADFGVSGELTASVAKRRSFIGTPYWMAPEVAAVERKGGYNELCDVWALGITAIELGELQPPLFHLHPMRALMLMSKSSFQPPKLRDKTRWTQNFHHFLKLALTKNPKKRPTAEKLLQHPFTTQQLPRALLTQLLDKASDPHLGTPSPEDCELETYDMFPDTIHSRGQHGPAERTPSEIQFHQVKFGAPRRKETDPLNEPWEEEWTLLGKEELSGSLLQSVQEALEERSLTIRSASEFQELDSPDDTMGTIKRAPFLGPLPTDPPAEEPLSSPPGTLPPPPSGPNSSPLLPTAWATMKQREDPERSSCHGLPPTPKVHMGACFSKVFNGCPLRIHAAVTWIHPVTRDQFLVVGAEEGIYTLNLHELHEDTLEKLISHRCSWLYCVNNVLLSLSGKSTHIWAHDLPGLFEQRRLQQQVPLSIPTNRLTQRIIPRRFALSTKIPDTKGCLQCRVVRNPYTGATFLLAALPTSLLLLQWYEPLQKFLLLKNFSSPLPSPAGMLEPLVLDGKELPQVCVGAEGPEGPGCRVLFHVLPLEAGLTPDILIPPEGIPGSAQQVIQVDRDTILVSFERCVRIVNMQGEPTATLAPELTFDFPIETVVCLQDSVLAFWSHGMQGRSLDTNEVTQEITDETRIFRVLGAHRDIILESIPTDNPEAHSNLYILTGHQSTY
Briefly: Inhibition of human GCK at 1 uM.

Ribosomal protein S6 kinase alpha-1 (Homo sapiens), sequence (Q15418 whole entry): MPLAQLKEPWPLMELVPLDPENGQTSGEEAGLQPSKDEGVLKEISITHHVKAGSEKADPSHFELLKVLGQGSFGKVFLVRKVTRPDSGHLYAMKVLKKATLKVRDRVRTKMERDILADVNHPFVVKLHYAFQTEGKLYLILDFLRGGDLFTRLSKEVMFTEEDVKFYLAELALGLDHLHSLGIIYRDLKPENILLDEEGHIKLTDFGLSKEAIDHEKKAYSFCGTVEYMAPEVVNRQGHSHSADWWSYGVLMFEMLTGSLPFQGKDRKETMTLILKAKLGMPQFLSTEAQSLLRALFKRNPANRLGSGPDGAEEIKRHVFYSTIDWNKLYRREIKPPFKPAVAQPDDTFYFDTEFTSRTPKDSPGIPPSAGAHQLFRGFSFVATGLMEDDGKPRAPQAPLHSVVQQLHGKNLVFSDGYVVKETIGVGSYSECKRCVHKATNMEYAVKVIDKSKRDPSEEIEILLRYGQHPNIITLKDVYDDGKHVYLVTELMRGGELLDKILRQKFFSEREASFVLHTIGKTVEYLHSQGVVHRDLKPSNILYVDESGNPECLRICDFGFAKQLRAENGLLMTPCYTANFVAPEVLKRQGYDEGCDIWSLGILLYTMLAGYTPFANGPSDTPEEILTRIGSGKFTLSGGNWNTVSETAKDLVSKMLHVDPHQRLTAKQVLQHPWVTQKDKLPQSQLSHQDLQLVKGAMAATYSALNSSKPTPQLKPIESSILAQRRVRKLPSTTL
Serine/threonine-protein kinase Chk2 (Homo sapiens), sequence (O96017 whole entry): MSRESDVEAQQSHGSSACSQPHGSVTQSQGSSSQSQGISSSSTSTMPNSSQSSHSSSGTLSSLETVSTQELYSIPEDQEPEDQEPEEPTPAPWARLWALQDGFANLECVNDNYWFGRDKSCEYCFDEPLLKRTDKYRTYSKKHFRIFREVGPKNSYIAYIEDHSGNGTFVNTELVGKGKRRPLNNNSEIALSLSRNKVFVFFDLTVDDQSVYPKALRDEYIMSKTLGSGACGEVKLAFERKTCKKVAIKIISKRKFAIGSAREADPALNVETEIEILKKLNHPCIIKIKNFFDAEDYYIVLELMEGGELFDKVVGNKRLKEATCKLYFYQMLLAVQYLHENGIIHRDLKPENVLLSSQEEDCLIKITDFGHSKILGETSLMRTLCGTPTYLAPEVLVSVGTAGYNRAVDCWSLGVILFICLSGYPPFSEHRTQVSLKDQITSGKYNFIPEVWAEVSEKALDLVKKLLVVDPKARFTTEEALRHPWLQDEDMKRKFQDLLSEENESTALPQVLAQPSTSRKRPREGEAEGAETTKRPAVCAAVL
Calcium/calmodulin-dependent protein kinase type 1 (Homo sapiens), sequence (Q14012 whole entry, looked up): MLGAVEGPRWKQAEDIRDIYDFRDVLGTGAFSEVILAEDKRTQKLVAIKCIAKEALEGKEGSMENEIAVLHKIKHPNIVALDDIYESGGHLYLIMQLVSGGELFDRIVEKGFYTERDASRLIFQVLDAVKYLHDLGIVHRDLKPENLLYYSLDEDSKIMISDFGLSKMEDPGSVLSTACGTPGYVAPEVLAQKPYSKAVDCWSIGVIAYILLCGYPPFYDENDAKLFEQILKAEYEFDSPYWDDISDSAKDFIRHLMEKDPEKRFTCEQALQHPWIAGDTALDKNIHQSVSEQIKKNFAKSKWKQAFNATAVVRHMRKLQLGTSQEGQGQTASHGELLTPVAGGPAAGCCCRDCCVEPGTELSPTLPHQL

For `CN1CCC(Nc2ccc3ncc(-c4cccc(NC(=O)C5CC5)c4)n3n2)CC1`, the inhibition result in the data set on Plasmodium berghei is “Active”.
`CC(C)CCNc1ncc(-c2cnc3ccc(NC4CCN(C)CC4)nn23)cn1`: the inhibition result with Plasmodium berghei was “Active”.
Same read-out and setting: to `NC(=O)c1ccc(-c2cnc3ccc(NCCc4cccnc4)nn23)cc1` belongs “Active”; to `Fc1cccc(-c2cnc3ccc(NCCc4cccnc4)nn23)c1`, “Active”.
Take `NC(=O)c1ccc(-c2cnc3ccc(NCCc4ccccn4)nn23)cc1`: in the data set on Plasmodium berghei, the inhibition entry was “Active”.
Still for that read-out and setting: to `CC(=O)Nc1cccc(-c2cnc3ccc(NCCc4ccccn4)nn23)c1` belongs “Active”; to `CC(=O)Nc1cccc(-c2cnc3ccc(N[C@H]4CC[C@H](N)CC4)nn23)c1`, “Active”.
`CC(C)CCOc1ccc(-c2cnc3ccc(N[C@H]4CC[C@H](N)CC4)nn23)cn1`: the inhibition entry in the data set with Plasmodium berghei is “Active”.
The same measure, in the same setting: next, `CC(C)CCNc1ccc(-c2cnc3ccc(NC4CCNCC4)nn23)cn1`: “Active”.
Turning to `CC(C)CCNc1ccc(-c2cnc3ccc(N4CCC(N)CC4)nn23)cn1`, the remaining at 0.5 h in data set [1] and in [5] was 90% throughout. In addition, the inhibition result (in the data set on Plasmodium berghei; in the data set with Plasmodium vivax; in data set [2]; in data set [3]; in [4]; in data set [6]) was “Active” throughout. Besides, the inhibition result in data set [7] is “Active”.
Take `CC(C)CCNC(=O)c1ccc(-c2cnc3ccc(NC4CCN(C)CC4)nn23)cc1`: the inhibition entry in the data set on Plasmodium berghei was “Active”.
For the compound `CC(C)CCNc1ccc(-c2cnc3ccc(NC4CCN(C)C4)nn23)cn1` (centres undefined), the values for the remaining at 0.5 h in data set [1] and in data set [5] were 74% and 63%, respectively. Moreover, the inhibition entry (in the data set with Plasmodium berghei; in the data set with Plasmodium vivax; in [4]) was “Active” in each case.
For `CC(C)CCNc1ccc(-c2cnc3ccc(NC4CN(C)C4)nn23)cn1`, the inhibition result with Plasmodium berghei was “Active”.
Take `CC(C)CCNc1ccc(-c2cnc3ccc(NC4CCN(C)CC4)nn23)cn1`: the inhibition result (in [8]; in data set [9]; in the data set on Plasmodium berghei; in [10]; in the data set on Plasmodium vivax; in data set [11]) was “Active” each time. The inhibition result (in the data set listed under Homo sapiens; in data set [13]; in data set [4]; in data set [14]; in [15]; in data set [16]) was “Active” each time. Also, the inhibition entry in data set [17] and in data set [7] was “Active” each time. In addition, the remaining at 0.5 h in data set [1] is 63%. The compound also showed a CLint scaled in data set [12] of 49.7 mL/min/kg.
For `CCCCNc1ccc(-c2cnc3ccc(NC4CCN(C)CC4)nn23)cn1`, the inhibition entry with Plasmodium berghei is “Active”.
On the same count and under the same terms, next, `CN1CCC(Nc2ccc3ncc(-c4ccc(NCC5CC5)nc4)n3n2)CC1`: “Active”.
For `CC(C)CCNc1ncc(-c2cnc3ccc(N[C@H]4CC[C@H](N)CC4)nn23)cn1`, in the data set with Plasmodium berghei, the inhibition entry is “Active”.
Still for that read-out and setting: next, `N#Cc1ccc(-c2cnc3ccc(NCCc4cccnc4)nn23)cc1`: “Active”.
As to `COC(=O)Nc1cccc(-c2cnc3ccc(NC4CCN(C)CC4)nn23)c1`, in the data set with Plasmodium berghei, the inhibition result is “Active”.
Still for that read-out and setting: to `CC(C)CCNc1nccc(-c2cnc3ccc(NC4CCN(C)CC4)nn23)n1` belongs “Active”; to `CC(C)CCNC(=O)c1ccc(-c2cnc3ccc(N[C@H]4CC[C@H](N)CC4)nn23)cc1`, “Active”.
On the same count and under the same terms, to `CC(C)CCNc1ccc(-c2cnc3ccc(N4CCN(C)CC4)nn23)cn1` belongs “Active”.
On the same count and under the same terms, next, `CC(C)CCNc1cc(-c2cnc3ccc(NC4CCN(C)CC4)nn23)ccn1`: “Active”.
As for `CC(C)CCNc1ccc(-c2cnc3ccc(N4CCC(N(C)C)CC4)nn23)cn1`, the remaining at 0.5 h in data set [1] is 84%; in [5], 80%. In addition, the inhibition entry in the data set on Plasmodium berghei is “Active”.
In the case of `COCCNc1ccc(-c2cnc3ccc(NC4CCN(C)CC4)nn23)cn1`, the inhibition result with Plasmodium berghei was “Active”.
